Laboratory results from ChEMBL document CHEMBL1123049, “Functionalized congeners of adenosine: preparation of analogues with high affinity for A1-adenosine receptors” (J Med Chem, 1985).

biological target: T1, Adenosine receptor A1 (Rattus norvegicus, UniProt P25099); assay: Inhibition of binding of 1 nM N6-[3H]cyclohexyladenosine to adenosine A1 receptor on rat cerebral cortical membranes.; type: cell membranes, Membrane
T1 sequence (P25099 whole entry): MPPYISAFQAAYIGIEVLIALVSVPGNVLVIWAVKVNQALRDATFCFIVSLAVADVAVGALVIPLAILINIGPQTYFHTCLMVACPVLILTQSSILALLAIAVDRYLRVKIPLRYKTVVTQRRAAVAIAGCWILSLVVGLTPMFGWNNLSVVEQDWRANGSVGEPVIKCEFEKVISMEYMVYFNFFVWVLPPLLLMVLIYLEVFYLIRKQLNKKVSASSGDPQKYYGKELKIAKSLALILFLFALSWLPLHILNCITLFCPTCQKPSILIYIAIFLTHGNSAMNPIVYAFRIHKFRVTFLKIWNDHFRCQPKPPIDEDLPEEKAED
Summary of the method: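 Displacement of 1 nM N6-[3H]cyclohexyladenosine by a range of analogue concentrations, run in triplicate in at least two separate experiments. IC50 estimated graphically for each experiment. Values are mean ± SEM of two to four experiments.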

Structure (SMILES)	Ki
Cc1ccc(NC(=O)Cc2ccc(Nc3ncnc4c3ncn4C3O[C@H](CO)[C@@H](O)[C@H]3O)cc2)cc1 (some centres not stated)	1.7 nM
CCOC(=O)CNC(=O)Cc1ccc(Nc2ncnc3c2ncn3C2O[C@H](CO)[C@@H](O)[C@H]2O)cc1 (some centres not stated)	15 nM
Cc1ccc(Nc2ncnc3c2ncn3C2O[C@H](CO)[C@@H](O)[C@H]2O)cc1 (some centres not stated)	2.5 nM
NNC(=O)Cc1ccc(NC(=O)Cc2ccc(Nc3ncnc4c3ncn4C3O[C@H](CO)[C@@H](O)[C@H]3O)cc2)cc1 (some centres not stated)	4.5 nM
O=C(O)Cc1ccc(Nc2ncnc3c2ncn3C2O[C@H](CO)[C@@H](O)[C@H]2O)cc1 (some centres not stated)	210 nM
Cc1ccccc1NC(=O)Cc1ccc(Nc2ncnc3c2ncn3C2O[C@H](CO)[C@@H](O)[C@H]2O)cc1 (some centres not stated)	6.8 nM
O=C(CCCCC1SCC2NC(=O)NC21)NCCNC(=O)Cc1ccc(NC(=O)Cc2ccc(Nc3ncnc4c3ncn4C3O[C@H](CO)[C@@H](O)[C@H]3O)cc2)cc1 (some centres not stated)	11.4 nM
Cc1cccc(NC(=O)Cc2ccc(Nc3ncnc4c3ncn4C3O[C@H](CO)[C@@H](O)[C@H]3O)cc2)c1 (some centres not stated)	2 nM

Continued by falling Ki, values first:

Ki	Structure (SMILES)
18 nM	COC(=O)C(Cc1ccc(NC(=O)Cc2ccc(Nc3ncnc4c3ncn4C3O[C@H](CO)[C@@H](O)[C@H]3O)cc2)cc1)NC(=O)C(F)(F)F (some centres not stated)
13 nM	CNC(=O)CNC(=O)C(Cc1ccc(NC(=O)Cc2ccc(Nc3ncnc4c3ncn4C3O[C@H](CO)[C@@H](O)[C@H]3O)cc2)cc1)NC(=O)OC(C)(C)C (some centres not stated)
9.3 nM	CC(=O)NCCNC(=O)Cc1ccc(NC(=O)Cc2ccc(Nc3ncnc4c3ncn4C3O[C@H](CO)[C@@H](O)[C@H]3O)cc2)cc1 (some centres not stated)
6.7 nM	CNC(=O)Cc1ccc(NC(=O)Cc2ccc(Nc3ncnc4c3ncn4C3O[C@H](CO)[C@@H](O)[C@H]3O)cc2)cc1 (some centres not stated)
4.5 nM	O=C(CCc1ccc(O)cc1)NCCNC(=O)Cc1ccc(NC(=O)Cc2ccc(Nc3ncnc4c3ncn4C3O[C@H](CO)[C@@H](O)[C@H]3O)cc2)cc1 (some centres not stated)
3.3 nM	O=C(Cc1ccc(Nc2ncnc3c2ncn3C2O[C@H](CO)[C@@H](O)[C@H]2O)cc1)Nc1ccc(C(F)(F)F)cc1 (some centres not stated)
3.2 nM	OC[C@H]1O[C@@H](n2cnc3c(Nc4ccccc4)ncnc32)[C@H](O)[C@@H]1O [N6-PHENYLADENOSINE]
2.5 nM	COC(=O)Cc1ccc(NC(=O)Cc2ccc(Nc3ncnc4c3ncn4C3O[C@H](CO)[C@@H](O)[C@H]3O)cc2)cc1 (some centres not stated)
2.3 nM	COc1ccc(Nc2ncnc3c2ncn3[C@@H]2O[C@H](CO)[C@@H](O)[C@H]2O)cc1
